The results in this text go back to ChEMBL document CHEMBL1128272, “Stereoselective LSD-like activity in a series of d-lysergic acid amides of (R)- and (S)-2-aminoalkanes” (J Med Chem, 1995).

A word on the ED50: it is the dose at which the effect has come halfway, by size or by number of responders. One may read the Ki as a dissociation constant, usually derived from enzyme kinetics or from competition with a known ligand.

Activity calls are given as the source filed them. The rule behind the calls is not given here.

The test system of assay [1] is Rattus norvegicus. Briefly: Effective dose in trained rats was determined at a dose of 213 (nmol/kg). In kind it is functional, organism-based.
Assay [2] deals with T1, 5-hydroxytryptamine receptor 2A (Rattus norvegicus, UniProt P14842). Briefly: (§1) Binding affinity was measured against 5-hydroxytryptamine 2A receptor by displacement of [3H]- ketanserin by lysergic acid amides. In a few lines:
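Rat frontal cortex membranes from pooled male Sprague-Dawley rats, preincubated at 37 °C, in 50 mM Tris HCl (pH 7.4) with 0.5 mM Na2EDTA, 0.1% ascorbate, 10 μM pargyline and 5.7 mM CaCl2. Triplicates. Three to four experiments combined.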

Assay [3] relates to Rattus norvegicus. Briefly: Compound was tested for its effect on animals. Value reported as number of rats disrupted in trained rats at a dose of 639 (nmol/kg). In kind it is functional. Summed up:
(§2)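 Two-lever drug discrimination in food-restricted rats (~80% free-feeding weight) trained on FR 50 to tell saline from LSD tartrate (186 nmol/kg, 0.08 mg/kg ip, 30 min pre-session). Test drugs were given ip in saline, 1 mL/kg. Test sessions ran under extinction, ending at 50 presses on either lever. Testing required 85% training accuracy. Counts of rats tested and disrupted were recorded, plus the percentage selecting the drug lever.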

Assay [4] deals with Rattus norvegicus. Briefly: Percentage of animals selecting drug lever in trained rats at a dose 213 (nmol/kg). The assay is classed as functional. Summed up:
as §2

Assay [5] concerns Rattus norvegicus. Briefly: Compound was tested for its effect on animals. Value reported as number of rats disrupted in trained rats at a dose of 426 (nmol/kg). The assay is classed as functional. Summed up:
as §2

The target in assay [6] is T2, 5-hydroxytryptamine receptor 1A (Rattus norvegicus, UniProt P19327).
T2 sequence (P19327 whole entry): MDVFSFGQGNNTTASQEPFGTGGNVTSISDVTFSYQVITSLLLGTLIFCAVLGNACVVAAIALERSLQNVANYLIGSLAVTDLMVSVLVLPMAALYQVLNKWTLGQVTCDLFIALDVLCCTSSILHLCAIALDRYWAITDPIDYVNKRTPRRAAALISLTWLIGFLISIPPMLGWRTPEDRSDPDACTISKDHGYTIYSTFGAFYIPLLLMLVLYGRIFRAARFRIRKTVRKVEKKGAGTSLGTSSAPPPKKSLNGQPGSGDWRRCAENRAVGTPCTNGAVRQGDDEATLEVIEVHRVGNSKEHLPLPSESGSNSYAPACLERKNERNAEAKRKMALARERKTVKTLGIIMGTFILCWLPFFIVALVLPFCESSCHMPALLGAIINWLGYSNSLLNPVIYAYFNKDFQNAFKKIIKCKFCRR
Briefly: Binding affinity was measured against 5-hydroxytryptamine 1A receptor by displacement of [3H]8-OH-DPAT by lysergic acid amides. In a few lines: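 Rat hippocampal membranes from pooled male Sprague-Dawley rats, preincubated at 37 °C, in 50 mM Tris HCl (pH 7.4) with 0.5 mM Na2EDTA, 0.1% ascorbate and 10 μM pargyline. Competition against 0.75 nM [3H]-8-OH-DPAT for 10 min at 37 °C, then GF/C filtration and scintillation counting. Triplicates. Three to four experiments combined, analysed with EBDA/LIGAND.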
(In general: In a radioligand displacement assay an active substance lowers the binding of a labelled ligand.)

The subject of assay [7] is Rattus norvegicus. Description: Compound was tested for its effect on animals. Value reported as number of rats disrupted in trained rats at a dose of 213 (nmol/kg). In kind it is functional. Summed up: as §2
Assay [8] relates to Rattus norvegicus. Briefly: Percentage of animals selecting drug lever in trained rats at a dose 639 (nmol/kg). In kind it is functional. Summed up:
(§3)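 Drug-naive rats held at about 80% of free-feeding weight were trained on a two-lever FR50 food schedule to tell ip LSD tartrate (186 nmol/kg, 0.08 mg/kg) from saline, given 30 min before sessions. Test drugs were given ip in saline (1 mL/kg). Tests ran under extinction and ended at 50 presses on either lever. Rats had to hold 85% correct on training days. Read-out was % selecting the drug lever per dose.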

Assay [9] concerns Rattus norvegicus. Briefly: Percentage of animals selecting drug lever in trained rats at a dose 426 (nmol/kg). The assay is classed as functional. Summed up: as §2
Assay [10] has as its system Rattus norvegicus. Description: Percentage of animals selecting drug lever in trained rats at a dose 63 (nmol/kg). The assay is classed as functional. In a few lines: as §3
For assay [11], the system named is Rattus norvegicus. Briefly: Compound was tested for its effect on animals. Value reported as number of rats disrupted in trained rats at a dose of 125 (nmol/kg). The assay is classed as functional. In a few lines: as §2
Assay [12] concerns Rattus norvegicus. Briefly: Effective dose in trained rats was determined at a dose of 63 (nmol/kg) Value in parentheses are with 95% confidence intervals. The assay is classed as functional.
Assay [13] deals with Rattus norvegicus. Briefly: Compound was tested for its effect on animals. Value reported as number of rats disrupted in trained rats at a dose of 250 (nmol/kg). The assay is classed as functional. In a few lines: as §2
The test system of assay [14] is Rattus norvegicus. Briefly: Percentage of animals selecting drug lever in trained rats at a dose 250 (nmol/kg). In kind it is functional. In a few lines: as §2
Assay [15] concerns Rattus norvegicus. Description: Compound was tested for its effect on animals. Value reported as number of rats disrupted in trained rats at a dose of 63 (nmol/kg). The assay is classed as functional. Summed up: as §2
In assay [16] the test system is Rattus norvegicus. Description: Compound was tested for its effect on animals. Value reported as number of rats disrupted in trained rats at a dose of 500 (nmol/kg). In kind it is functional. Summed up: as §2
In assay [17] the test system is Rattus norvegicus. Briefly: Potency in trained rats was determined with relative to reference compound […] at a dose of 63 (nmol/kg). In kind it is functional.
Assay [18] has as its system Rattus norvegicus. Description: Percentage of animals selecting drug lever in trained rats at a dose 125 (nmol/kg). In kind it is functional. In a few lines: as §2
The subject of assay [19] is Rattus norvegicus. Description: Percentage of animals selecting drug lever in trained rats at a dose 500 (nmol/kg). The assay is classed as functional. Summed up:
as §3

The subject of assay [20] is Rattus norvegicus. Briefly: Compound was tested for its effect on animals. Value reported as number of rats disrupted in trained rats at a dose of 12 (nmol/kg). In kind it is functional. Summed up:
as §2

Assay [21] relates to Rattus norvegicus. Briefly: Percentage of animals selecting drug lever in 1-Trained rats at a dose 186 (nmol/kg). In kind it is functional. Summed up:
as §2

Assay [22] has as its system Rattus norvegicus. Description: Percentage of animals selecting drug lever in trained rats at a dose 93 (nmol/kg). In kind it is functional. Summed up: as §3
The test system of assay [23] is Rattus norvegicus. Briefly: Compound was tested for its effect on animals. Value reported as number of rats disrupted in trained rats at a dose of 23 (nmol/kg). The assay is classed as functional. In a few lines:
as §2

Assay [24] relates to Rattus norvegicus. Description: Effective dose in trained rats was determined at a dose of 12 (nmol/kg). In kind it is functional.
Assay [25] deals with Rattus norvegicus. Description: Percentage of animals selecting drug lever in trained rats at a dose 47 (nmol/kg). The assay is classed as functional. Summed up: as §3
For assay [26], the system named is Rattus norvegicus. Briefly: Percentage of animals selecting drug lever in trained rats at a dose 12 (nmol/kg). In kind it is functional. In a few lines:
as §2

In assay [27] the test system is Rattus norvegicus. Briefly: Compound was tested for its effect on animals. Value reported as number of rats disrupted in trained rats at a dose of 93 (nmol/kg). In kind it is functional. In a few lines: as §2
Assay [28] concerns Rattus norvegicus. Description: Compound was tested for its effect on animals. Value reported as number of rats disrupted in trained rats at a dose of 47 (nmol/kg). The assay is classed as functional. In a few lines: as §2
Assay [29] deals with Rattus norvegicus. Briefly: Compound was tested for its effect on animals. Value reported as number of rats disrupted in trained rats at a dose of 186 (nmol/kg). In kind it is functional. In a few lines: as §2
For assay [30], the system named is Rattus norvegicus. Briefly: Potency in trained rats was determined with relative to reference compound […] at a dose of 12 (nmol/kg). The assay is classed as functional.
For assay [31], the system named is Rattus norvegicus. Briefly: Percentage of animals selecting drug lever in trained rats at a dose 23 (nmol/kg). In kind it is functional. Summed up: as §2
Assay [32] concerns Rattus norvegicus. Description: Percentage of animals selecting drug lever in trained rats at a dose 1760 (nmol/kg). In kind it is functional. In a few lines:
as §2

The subject of assay [33] is Rattus norvegicus. Briefly: Compound was tested for its effect on animals. Value reported as number of rats disrupted in trained rats at a dose of 1760 (nmol/kg). In kind it is functional. Summed up:
as §2

The test system of assay [34] is Rattus norvegicus. Description: Percentage of animals selecting drug lever in trained rats at a dose 220 (nmol/kg). In kind it is functional. In a few lines: as §2
Assay [35] has as its system Rattus norvegicus. Briefly: Percentage of animals selecting drug lever in trained rats at a dose 440 (nmol/kg). In kind it is functional. Summed up:
as §2

Assay [36] has as its system Rattus norvegicus. Description: Effective dose in trained rats was determined at a dose of 220 (nmol/kg). The assay is classed as functional, organism-based.
Assay [37] relates to Rattus norvegicus. Briefly: Compound was tested for its effect on animals. Value reported as number of rats disrupted in trained rats at a dose of 440 (nmol/kg). The assay is classed as functional. In a few lines: as §2
Assay [38] concerns the target T1, 5-hydroxytryptamine receptor 2A. The description is as §1. In a few lines:
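Rat frontal cortex membranes from pooled male Sprague-Dawley rats, preincubated at 37 °C, in 50 mM Tris HCl (pH 7.4) with 0.5 mM Na2EDTA, 0.1% ascorbate, 10 μM pargyline and 5.7 mM CaCl2. Displacement of 0.75 nM [3H]ketanserin with 200–400 μg protein for 15 min at 37 °C, then GF/C filtration. Triplicates. Three to four experiments combined.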
This is another data set of the same source.

T1 sequence (P14842 whole entry): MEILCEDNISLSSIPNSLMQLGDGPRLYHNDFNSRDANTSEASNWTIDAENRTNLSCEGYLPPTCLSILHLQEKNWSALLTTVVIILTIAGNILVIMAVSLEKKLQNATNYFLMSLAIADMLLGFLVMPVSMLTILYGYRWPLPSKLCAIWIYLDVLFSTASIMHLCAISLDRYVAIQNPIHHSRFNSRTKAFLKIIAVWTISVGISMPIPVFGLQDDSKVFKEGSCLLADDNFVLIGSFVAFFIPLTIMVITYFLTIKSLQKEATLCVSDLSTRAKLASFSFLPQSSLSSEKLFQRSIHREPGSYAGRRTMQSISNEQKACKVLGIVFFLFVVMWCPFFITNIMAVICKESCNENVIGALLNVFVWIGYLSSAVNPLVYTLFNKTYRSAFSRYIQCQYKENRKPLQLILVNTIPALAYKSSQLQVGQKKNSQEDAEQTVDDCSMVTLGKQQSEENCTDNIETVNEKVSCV

Turning to `CCCCC(C)NC(=O)[C@@H]1C=C2c3cccc4[nH]cc(c34)C[C@H]2N(C)C1` (stereo not given in full), in the assay with Rattus norvegicus [1], the ED50 entry is “inactive”. Further, the Ki in assay [2] was 55 nM; in assay [6] it was 4.9 nM. For the same compound, the D in the assay on Rattus norvegicus [3] is reported as 12.5%; in the assay on Rattus norvegicus [5], 30%; in the assay with Rattus norvegicus [7], 30%. For the same compound, the SDL came out at 29% in the assay on Rattus norvegicus [4], 0% with Rattus norvegicus [8] and 0% with Rattus norvegicus [9].
In the case of `CCC(CC)NC(=O)[C@@H]1C=C2c3cccc4[nH]cc(c34)C[C@H]2N(C)C1`, the SDL in the assay with Rattus norvegicus [10] is 58%; in the assay on Rattus norvegicus [14], 85%; in the assay on Rattus norvegicus [18] it was 67%; in the assay with Rattus norvegicus [19], 92%. Besides, the Ki was 8 nM in [2] and 2.1 nM in assay [6]. Besides, the D in the assay with Rattus norvegicus [11] is on record as 0%; with Rattus norvegicus [13], 0%; in the assay with Rattus norvegicus [15], 0%; in the assay with Rattus norvegicus [16] it was 14%. Moreover, the ED50 in the assay with Rattus norvegicus [12] came to 0.052 µmol/kg. This compound also returned a Potency with Rattus norvegicus [17] of 0.92.
On to `CC[C@@H](C)NC(=O)[C@@H]1C=C2c3cccc4[nH]cc(c34)C[C@H]2N(C)C1`, for which, in [2], affinity was put at a Ki of 8.8 nM. Besides, the D with Rattus norvegicus [20], in the assay with Rattus norvegicus [23], in the assay with Rattus norvegicus [27], in the assay on Rattus norvegicus [28] and in the assay with Rattus norvegicus [29] was 0% in each case. For the same compound, the SDL amounted to 88% with Rattus norvegicus [21]; 75% with Rattus norvegicus [22]; 75% with Rattus norvegicus [25]; 13% with Rattus norvegicus [26]; 50% in the assay on Rattus norvegicus [31]. In the assay with Rattus norvegicus [24], this compound gave an ED50 of 0.033 µmol/kg. Also, in the assay with Rattus norvegicus [30], the Potency was 1.45.
Turning to `CCCCC[C@@H](C)NC(=O)[C@@H]1C=C2c3cccc4[nH]cc(c34)C[C@H]2N(C)C1`, the Ki worked out at 80 nM in assay [2] and 3.3 nM in assay [6].
Take `CCCC(C)NC(=O)[C@@H]1C=C2c3cccc4[nH]cc(c34)C[C@H]2N(C)C1` (stereo not given in full): the SDL in the assay with Rattus norvegicus [32] is recorded as 25%; in the assay on Rattus norvegicus [34], 0%; in the assay on Rattus norvegicus [35], 0%. Besides, the D is recorded as 11% with Rattus norvegicus [33], 0% with Rattus norvegicus [37] and 0% in the assay with Rattus norvegicus [29]. Moreover, the ED50 result in the assay with Rattus norvegicus [36] was “inactive”. The Ki in assay [6] is 8 nM; in assay [38], 105 nM.
